PMC7127420 (European Journal of Medicinal Chemistry, 2008)
Where two headings read alike, the source gives them in different places.

Legend:
[1] = test system: human T-lymphocyte (CEM) cells; experiment: Cytostatic activity in mock-infected CEM cells; format: cell-based; settings: concentration required to reduce mock-infected CEM cell viability by 50%
Outline: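 Mock-infected CEM cell cultures were run alongside the HIV-infected CEM cultures. CC50 was the compound concentration inhibiting CEM cell proliferation by 50%.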

HIV-1(IIIB) [2] = settings: ref [1], cited from earlier work; for EC50: read-out: EC50 HIV-1(IIIB), CEM cells
recombinant HIV-2 RT = recombinant HIV-2 RT (Human immunodeficiency virus type 2 subtype A, UniProt P04584); experiment: Anti-reverse transcriptase assay, HIV-2 RT; format: biochemical, HIV-2(ROD)
Outline: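 Recombinant RT derived from HIV-2(ROD). Substrate was [8-3H]dGTP (2.5 μM) on poly(C).oligo(dG)12–18 (0.1 mM), with inhibitor at various concentrations. Incubated 37 °C for 30 min, then stopped with yeast RNA and trichloroacetic acid in Na4P2O7 and held on ice 30 min. Acid-insoluble radioactivity was counted; IC50 was the concentration giving 50% inhibition of RT activity.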

HIV-2(ROD) = settings: read-out: EC50 HIV-2(ROD); CEM cells; racemic mixture; ref [1]; cited from earlier work
[3] = test system: human T-lymphocyte (CEM) cells; settings: mock-infected CEM cells; racemic mixture; ref [1]; cited from earlier work
HIV-1(IIIB) [4] = experiment: Inhibition of HIV-1; format: cell-based, Human immunodeficiency virus type 1; settings: relative to 8

Sequence of recombinant HIV-2 RT (P04584 613-1171 limits assumed): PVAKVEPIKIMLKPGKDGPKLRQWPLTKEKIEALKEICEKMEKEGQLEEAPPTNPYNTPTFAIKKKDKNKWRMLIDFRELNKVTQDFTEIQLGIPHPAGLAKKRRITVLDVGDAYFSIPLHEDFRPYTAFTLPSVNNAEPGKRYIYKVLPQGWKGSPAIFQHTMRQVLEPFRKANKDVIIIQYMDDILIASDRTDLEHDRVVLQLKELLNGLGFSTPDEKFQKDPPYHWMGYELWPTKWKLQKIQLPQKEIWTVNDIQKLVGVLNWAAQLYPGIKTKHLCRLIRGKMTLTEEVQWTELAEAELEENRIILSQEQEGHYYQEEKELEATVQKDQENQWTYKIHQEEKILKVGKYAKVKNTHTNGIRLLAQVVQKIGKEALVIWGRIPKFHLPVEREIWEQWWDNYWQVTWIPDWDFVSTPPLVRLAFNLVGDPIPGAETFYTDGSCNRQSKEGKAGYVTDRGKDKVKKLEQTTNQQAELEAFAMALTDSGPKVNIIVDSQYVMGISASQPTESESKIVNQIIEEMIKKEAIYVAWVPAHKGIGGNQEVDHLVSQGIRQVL
Sequence of recombinant HIV-2 RT (P04584 613-1051 partner limits assumed): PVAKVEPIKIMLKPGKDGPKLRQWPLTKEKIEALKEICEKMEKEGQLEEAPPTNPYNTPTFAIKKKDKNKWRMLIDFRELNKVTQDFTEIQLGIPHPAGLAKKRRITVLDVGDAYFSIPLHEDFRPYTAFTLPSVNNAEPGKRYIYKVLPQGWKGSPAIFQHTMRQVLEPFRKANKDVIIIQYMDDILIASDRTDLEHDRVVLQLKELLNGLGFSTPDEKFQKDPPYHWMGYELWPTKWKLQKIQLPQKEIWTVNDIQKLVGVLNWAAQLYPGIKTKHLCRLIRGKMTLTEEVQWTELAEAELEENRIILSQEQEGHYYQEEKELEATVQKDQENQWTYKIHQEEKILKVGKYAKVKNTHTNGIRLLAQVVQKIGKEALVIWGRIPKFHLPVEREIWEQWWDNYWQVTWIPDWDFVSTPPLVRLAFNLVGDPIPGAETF

## 2-Adamantan-1-ylmethyl-3-(2-dimethylaminoethyl)-thiazolidin-4-one [Compound 20]
[1]
  CC50: 43 ± 20.1 µM

## Cc1cc(C)nc(N2C(=O)CSC2C23CC4CC(CC(C4)C2)C3)c1 (single isomer, unassigned) [levo isomer]
HIV-1(IIIB) [2]
  fold less active than the (+)-isomer (anti-HIV-1 activity): more than 60 fold

## Cc1cc(C)nc(N2C(=O)CS[C@@H]2C23CC4CC(CC(C4)C2)C3)c1 (single isomer, unassigned; (+)) [7 (R enantiomer), (+)-2-adamantan-1-yl-3-(4,6-dimethyl-pyridin-2-yl)-thiazolidin-4-one, reference compound]
Recombinant HIV-2 RT
  IC50: > 600 µM
HIV-1(IIIB) [2]
  EC50: 0.178 µM

## Cc1cc(C)nc(N2C(=O)CSC2C23CC4CC(CC(C4)C2)C3)c1 (stereo not shown) [Compound 7, 2-adamantan-1-yl-3-(4,6-dimethylpyridin-2-yl)-thiazolidin-4-one]
HIV-1(IIIB) [2]
  EC50: 0.35 ± 0.175 µM
HIV-2(ROD)
  EC50: > 12 µM
[3]
  CC50: 42 ± 8.1 µM

## Cc1ccnc(N2C(=O)CSC2C23CC4CC(CC(C4)C2)C3)n1 (stereo not shown) [Compound 10, 2-Adamantan-1-yl-3-(4-methylpyrimidin-2-yl)-thiazolidin-4-one]
HIV-1(IIIB) [4]
  fold reduction in antiviral potency (anti-HIV-1): 6 fold

## Cc1cc(C)nc(N2C(=O)CSC2CC23CC4CC(CC(C4)C2)C3)n1 (stereo not shown) [Compound 12, 2-Adamantan-1-ylmethyl-3-(2,6-methylpyrimidin-2-yl)-thiazolidin-4-one]
HIV-1(IIIB) [4]
  fold reduction in antiviral potency (anti-HIV-1): 13 fold

## O=C1CSC(c2c(Cl)cccc2Cl)N1CC12CC3CC(CC(C3)C1)C2 (stereo not shown) [Compound 24, 3-Adamantan-1-ylmethyl-2-(2,6-dichlorophenyl)-thiazolidin-4-one]
Recombinant HIV-2 RT
  IC50: ≥ 600 µM

## O=C1CSC(c2c(Cl)cccc2Cl)N1CCC12CC3CC(CC(C3)C1)C2 (stereo not shown) [Compound 25, 3-(2-Adamantan-1-ylethyl)-2-(2,6-dichlorophenyl)-thiazolidin-4-one]
Recombinant HIV-2 RT
  IC50: > 600 µM

## O=C1CSC(c2c(F)cccc2F)N1CC12CC3CC(CC(C3)C1)C2 (stereo not shown) [Compound 28, 3-Adamantan-1-ylmethyl-2-(2,6-difluorophenyl)-thiazolidin-4-one]
Recombinant HIV-2 RT
  IC50: > 600 µM

## O=C1CSC(c2c(F)cccc2F)N1CCC12CC3CC(CC(C3)C1)C2 (stereo not shown) [Compound 29, 3-(2-Adamantan-1-ylethyl)-2-(2,6-difluorophenyl)-thiazolidin-4-one]
Recombinant HIV-2 RT
  IC50: ≥ 600 µM
